Compound activity: PubChem, several laboratories
Hits are enriched below; roughly 1.9% of the tested compounds scored in any of these assays.
RanGTP-Impb inh – inhibitors of RanGTP-importin-beta interaction, primary screen, biochemical, FRET, CFP-Ran, YFP-importin-beta, homogeneous. Ran GTPase (GTP-bound) - importin-beta complex. cell-free CFP-Ran/YFP-importin-beta FRET ratio. inhibition, % (no concentration beside the values). 300,000 tested, 1.1% active. AID 2216, 2009;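 active = more than half of the replicate wells show a fall in the fluorescence ratio signal beyond about 16%, limit read from the data, passing the limit was not always enough; inconclusive = exactly half of the replicate wells pass the set limit; inactive = fewer than half of replicates pass the limit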
HDAC3 inhib – HDAC3 deacetylase inhibitors, primary screen, biochemical, fluorescence, cell-free homogeneous; Histone deacetylase 3 (Homo sapiens), O15379; recombinant HDAC3, fluorogenic peptide/trypsin coupled; inhibition, % at 8.3 µM; 320,000 tested, 0.15% active; in the data active = inhibition above about 26%, passing the limit was not always enough; inconclusive = no clear call, values can overlap the other calls
CaV13 FRET inh – Disruptors of the CACNA1D IQ motif to Ca2+-dependent inactivation inhibitor domain association, primary screening, Förster resonance energy transfer in intact living … | HEK cells, CFP/YFP FRET ICDI-IQ, plate reader, 10 min; percent FRET-ratio fall versus neutral wells | inhibition, % at 12.3 µM | 340,000 tested, 0.098% active | AID 743397;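 active = mean replicate inhibition of at least 30% and at least 1% of replicates passing that level; inconclusive = only one of the two criteria is met; inactive = neither criterion is met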
Runt-SMMHC FRET – inhibitors of RUNX1 Runt–CBFb-SMMHC binding, primary screen, biochemical, FRET, Cerulean-Runt, Venus-CBFb-SMMHC, uHTS | inhibition, % at 20 µM | AID 1434, 2008 | Cerulean-Runt/Venus-CBFb-SMMHC FRET ratio 530/480, 1 h | 220,000 tested, 0.74% active;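 active = mean inhibition across duplicate retests at 20 µM reaching about 50%, limit read from the data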;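 also: inhibitors lower the FRET ratio by blocking Runt binding to CBFb-SMMHC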
Target sequence (Q01196 whole entry, looked up): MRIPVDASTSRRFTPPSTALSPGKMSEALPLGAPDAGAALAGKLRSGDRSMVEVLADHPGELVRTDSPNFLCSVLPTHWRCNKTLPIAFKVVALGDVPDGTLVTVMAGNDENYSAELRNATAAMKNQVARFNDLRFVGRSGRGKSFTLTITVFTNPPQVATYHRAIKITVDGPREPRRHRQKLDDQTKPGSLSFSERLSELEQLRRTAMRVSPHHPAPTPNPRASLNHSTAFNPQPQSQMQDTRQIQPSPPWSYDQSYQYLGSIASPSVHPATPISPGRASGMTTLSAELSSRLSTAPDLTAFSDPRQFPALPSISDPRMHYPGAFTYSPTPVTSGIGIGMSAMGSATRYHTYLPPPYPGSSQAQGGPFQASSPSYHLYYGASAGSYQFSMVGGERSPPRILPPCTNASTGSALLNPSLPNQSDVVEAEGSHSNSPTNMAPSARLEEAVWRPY
Target sequence (Q13951 whole entry, looked up): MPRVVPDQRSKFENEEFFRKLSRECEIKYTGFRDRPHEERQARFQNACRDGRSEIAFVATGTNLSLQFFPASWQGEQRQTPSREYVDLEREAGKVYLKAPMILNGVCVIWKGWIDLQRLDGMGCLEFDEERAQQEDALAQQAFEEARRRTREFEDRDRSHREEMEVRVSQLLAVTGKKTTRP
LANA-H2B inh – blockers of LANA interaction with H2A/H2B – biochemical, FP readout, HTS, primary screen; Protein LANA1 (Human herpesvirus 8 type P (isolate GK18)), Q9QR71; cell-free LANA-H2A/H2B peptide, fluorescence polarization; inhibition, % (concentration not given with the values); 320,000 tested, 0.6% active; AID 2629, 2010; in the data active = inhibition mostly above about 10%, no sharp cut-off; inactive = mostly below about 6.7%
Runt-CBFb FRET – inhibitors of RUNX1 Runt–CBFb binding, primary screen, biochemical, FRET, Cerulean-Runt, Venus-CBFb, uHTS; Runt-related transcription factor 1 (Homo sapiens) + Core-binding factor subunit beta …; Cerulean-Runt/Venus-CBFb FRET ratio 530/480, 1 h; 220,000 tested, 0.46% active; AID 1496, 2009; inhibition, % at 20 µM;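 active = inhibition over about 50% at 20 µM in the single-dose screen, limit read from the data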
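Measured by: fluorescence energy transfer, 422 nm excitation, 530/480 nm emission; Assay system: Cerulean-Runt domain; Medium: Tris pH 7.5 buffer with BSA; Measure: loss of energy transfer signal; Controls: 5 µM unlabeled CBFb as full-inhibition high control; Incubation: protein complex preformed 1 h, compound exposure 1 h, room temperature, dark.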
Each line names hits and unclear results; the compound was inactive in the other large screens.

COc1cc(OC)cc(C(=O)OCC(=O)Nc2cccc(S(=O)(=O)NC3=NCCCCC3)c2)c1	none (no result: RanGTP-Impb inh, Runt-SMMHC FRET, Runt-CBFb FRET)
O=C(O)CC1NC(=O)N(c2ccccc2)C1=O (stereo not given)	RanGTP-Impb inh 45 (no result: HDAC3 inhib, CaV13 FRET inh, LANA-H2B inh)
CC1(C(=O)NS(=O)(=O)c2ccccc2)CCN1C(=O)CC(c1ccccc1)c1ccccc1 (stereo not given)	none (no result: RanGTP-Impb inh, HDAC3 inhib, Runt-SMMHC FRET, LANA-H2B inh, Runt-CBFb FRET)
CCOC(=O)c1c2ccc(OCC(=O)N/N=C/c3ccc(Cl)cc3)cc2n2ccccc12	RanGTP-Impb inh 41 (no result: HDAC3 inhib, LANA-H2B inh, Runt-CBFb FRET)
COc1ccccc1CNC(=O)COC(=O)Cc1ccc(F)cc1	none (no result: HDAC3 inhib, Runt-SMMHC FRET, Runt-CBFb FRET)
Cc1c(Br)c([N+](=O)[O-])nn1CCCC(=O)Nc1sc2c(c1C(N)=O)CCC(C)C2 (stereo not given)	none
Oc1ccc(N=C/C=C/c2ccc(Br)cc2)cc1-c1nc2ccccc2s1	RanGTP-Impb inh 38 (no result: CaV13 FRET inh)
COC(=O)c1c[nH]c(=S)n1Cc1ccccc1	none (no result: RanGTP-Impb inh, HDAC3 inhib, Runt-SMMHC FRET, LANA-H2B inh, Runt-CBFb FRET)
O=C(Nc1ccc2c(c1)OCO2)c1cc(C2CCCCN2S(=O)(=O)c2ccccc2)on1 (stereo not given)	none (no result: RanGTP-Impb inh, HDAC3 inhib, Runt-SMMHC FRET, LANA-H2B inh, Runt-CBFb FRET)
CCCCCCOC(=O)C(C#N)c1nc2ccccc2nc1N1CCN(CC)CC1 (stereo not given)	none
CC(C)(C)C(=O)Nc1nc2c(s1)CN(Cc1ccccc1)CC2	RanGTP-Impb inh 99, CaV13 FRET inh inconclusive, Runt-SMMHC FRET 92, Runt-CBFb FRET 77
COc1ccccc1-c1ccc(=O)n(CC(=O)NCc2ccco2)n1	LANA-H2B inh 37
COc1ccccc1C(=O)NNC(=O)c1cccc(Cl)c1	none (no result: Runt-SMMHC FRET, Runt-CBFb FRET)
O=C(CSc1ccc2c(c1)OCCO2)NC(=O)NC1CCCC1	none
C=CC[C@H](CC(=O)N(CCO)Cc1ccccc1)C(=O)N[C@@H](COC(=O)[C@@H](CC=C)CC(=O)OC(C)(C)C)Cc1c[nH]c2ccccc12	HDAC3 inhib 40 (no result: RanGTP-Impb inh, Runt-SMMHC FRET, Runt-CBFb FRET)
O=c1ccc2cc3c([nH]c4ccc(Br)cc43)oc-2c1O	HDAC3 inhib 37.7
CCOc1ccc(C(=O)Nc2c(C(=O)N3CCC(N4CCCCC4)CC3)oc3ccccc23)cc1	none (no result: Runt-SMMHC FRET, Runt-CBFb FRET)
CCOC(=O)CSc1nnc(CSc2nc3ccccc3c(=O)[nH]2)n1-c1ccccc1	none
Cc1ccc(-n2c3nc(=O)n(C)c(=O)c-3cc3ccccc32)cc1	RanGTP-Impb inh 86, Runt-SMMHC FRET 81
O=C(C1CCN(S(=O)(=O)c2cccc3cccnc23)CC1)N1CCN(c2ccccc2)CC1	none (no result: RanGTP-Impb inh)
CC1(C(=O)Nc2cnc3ccccc3c2)CCN1Cc1ccc2c(c1)OCCO2 (stereo not given)	none (no result: RanGTP-Impb inh, HDAC3 inhib, Runt-SMMHC FRET, LANA-H2B inh, Runt-CBFb FRET)
Cc1c(Cl)sn(-c2ccc(Cl)cc2)c1=O	Runt-SMMHC FRET 53.2 (no result: RanGTP-Impb inh, HDAC3 inhib, LANA-H2B inh)
COCCCNC(=O)C(C#N)c1nc2ccccc2nc1N1CCCC1 (stereo not given)	RanGTP-Impb inh 54 (no result: Runt-SMMHC FRET, Runt-CBFb FRET)
O=C(c1nc2ccc(Cl)cn2c1CN1CCC[C@H]1CO)N1CCCCCCC1	RanGTP-Impb inh 22.1 (no result: CaV13 FRET inh, Runt-SMMHC FRET, Runt-CBFb FRET)
O=C(O)C1CCN(c2nc(-c3ccccc3)c3cc(Br)ccc3n2)CC1	RanGTP-Impb inh inconclusive (no result: Runt-SMMHC FRET, Runt-CBFb FRET)
CCCOc1ccc2c(CC)cc(=O)oc2c1C	none
COc1ccc(OC(=O)c2cccnc2)cc1	none
CCc1nc2sc(C(C)=O)c(N)c2c2c1CCCC2	RanGTP-Impb inh 28, Runt-SMMHC FRET 81
CC(=O)c1cccc(Nc2cc(C)nc3ccccc23)c1	none
O=C(Nc1sc2c(c1C(=O)NC1CCCCC1)CCC2)c1ccco1	RanGTP-Impb inh 56.4 (no result: HDAC3 inhib, LANA-H2B inh)
O=c1c2ccccc2oc2ccc(NCCCN3CCOCC3)cc12	none (no result: Runt-SMMHC FRET, Runt-CBFb FRET)
COCCn1c(SC2CCCCC2=O)nnc1-c1ccncc1 (stereo not given)	none
Cc1ccc(NNC(=O)C(O)(c2cccc(C(F)(F)F)c2)c2cccc(C(F)(F)F)c2)cc1	HDAC3 inhib 40.7
Cc1cc(NCCCO)n2nc(-c3cccs3)cc2n1	none
CCOc1ccc(NC(=O)CN2C(=O)S/C(=C/c3cccn3C)C2=O)cc1	RanGTP-Impb inh 16
COc1ccc(-n2c(N)c(C(=O)NCC3CCCO3)c3nc4ccccc4nc32)c(OC)c1 (stereo not given)	RanGTP-Impb inh 52.5, Runt-SMMHC FRET 105.9 (no result: CaV13 FRET inh)
CCOC(=O)C1(CCc2ccccc2)CCN(Cc2cc(OC)c(OC)cc2OC)CC1	none (no result: Runt-SMMHC FRET, Runt-CBFb FRET)
O=C(COC(=O)CCC(=O)c1ccc(Cl)cc1)NCC1CCCO1 (stereo not given)	none
Cc1ccc2nc(N3CCN(C(=O)CCCC(=O)O)CC3)nc(-c3ccccc3)c2c1	RanGTP-Impb inh 17 (no result: Runt-SMMHC FRET, Runt-CBFb FRET)
Cc1ccc(SCc2nc(N)nc(Nc3ccccc3C)n2)c(C)c1	HDAC3 inhib inconclusive, LANA-H2B inh 63.8
CC1CC1C(=O)OCC(=O)Nc1ccc(Cl)cn1 (stereo not given)	none (no result: RanGTP-Impb inh, Runt-SMMHC FRET, Runt-CBFb FRET)
CC(C)(C)c1ccccc1NC(=S)NC1CCCC1	none (no result: CaV13 FRET inh, Runt-SMMHC FRET, Runt-CBFb FRET)
O=C(O)c1cc(O)c2c(c1)[C@@H]([C@H]1c3cc(C(=O)O)cc(O)c3C(=O)c3c(O[C@@H]4O[C@H](CO)[C@@H](O)[C@H](O)[C@H]4O)cccc31)c1cccc(OC3O[C@H](CO)[C@@H](O)[C@H](O)[C@H]3O)c1C2=O (stereo not given in full)	LANA-H2B inh 19 (no result: Runt-SMMHC FRET, Runt-CBFb FRET)
CC(C)CC(=O)N1CCN(C(=O)c2ccc(F)cc2)CC1	LANA-H2B inh 16 (no result: Runt-SMMHC FRET, Runt-CBFb FRET)
CCOc1ccc(N2C(=O)S/C(=C\c3cccn3C)C2=O)cc1	LANA-H2B inh 20
CC(C)C(NC(=O)C1CCCCC1)C(=O)Nc1ccccn1 (stereo not given)	none (no result: CaV13 FRET inh)
Cc1ccc2nc3c(cc(C#N)c(=N)n3Cc3cccnc3)c(=O)n2c1	RanGTP-Impb inh 94 (no result: CaV13 FRET inh, Runt-SMMHC FRET, Runt-CBFb FRET)
CC1CCCN(c2nc3ccccc3nc2C(C#N)C(=O)OC2CCCCC2)C1 (stereo not given)	none (no result: RanGTP-Impb inh, HDAC3 inhib, CaV13 FRET inh, LANA-H2B inh)
